Assay results as given in PubChem BioAssay AID504906 (The Scripps Research Institute Molecular Screening Center, 2011).

Biological target: Nuclear receptor ROR-alpha (Homo sapiens) (UniProt P35398)
Assay: displacement of tritiated 25-hydroxycholesterol from RORa – biochemical, [3H]25-hydroxycholesterol, radioligand competition, GST-RORa LBD, orthogonal assay for RORA inverse agonist project, late-stage follow-up (AID 504906)
Details: [3H]25-hydroxycholesterol displacement, radioligand binding
In short: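 Material: purified GST-tagged human RORα ligand-binding domain, residues 304-556, E. coli-expressed / Reagent: 3 nM [3H]25-hydroxycholesterol / Technique: GF/B filter capture of bound radioligand / Evaluation: Ki via mixed-inhibition model regression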

Chain of Nuclear receptor ROR-alpha (Homo sapiens) (P35398 whole entry, looked up, the tested form may be a part): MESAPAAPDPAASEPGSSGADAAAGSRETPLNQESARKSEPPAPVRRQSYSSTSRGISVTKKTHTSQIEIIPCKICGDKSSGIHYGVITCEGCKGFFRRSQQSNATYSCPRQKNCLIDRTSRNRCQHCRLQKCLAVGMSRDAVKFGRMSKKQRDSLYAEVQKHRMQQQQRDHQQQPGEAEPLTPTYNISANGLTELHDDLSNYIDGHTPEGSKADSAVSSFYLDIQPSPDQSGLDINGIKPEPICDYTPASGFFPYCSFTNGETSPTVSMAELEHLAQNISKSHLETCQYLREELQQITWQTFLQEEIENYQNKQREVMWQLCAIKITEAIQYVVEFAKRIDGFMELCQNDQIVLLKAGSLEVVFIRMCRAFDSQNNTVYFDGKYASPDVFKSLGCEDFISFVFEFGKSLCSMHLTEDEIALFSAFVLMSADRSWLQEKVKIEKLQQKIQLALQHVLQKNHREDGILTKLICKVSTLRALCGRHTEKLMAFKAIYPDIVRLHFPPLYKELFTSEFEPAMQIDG

Ki: 220 nM
Compound: O=S(=O)(Nc1ccc(C(O)(C(F)(F)F)C(F)(F)F)cc1)c1cccs1
